Reference: ChEMBL document CHEMBL1123705, “Antitumor agents. 86. Synthesis and cytotoxicity of alpha-methylene-gamma-lactone-bearing purines” (1987)
Converted amounts (≈) assume the structure as drawn.

Key:
Format in all cases: functional
[1] = tested on: L1210; test: Compound was tested for its antitumor activity and the cytotoxicity against L1210 lymphoid leukemia screen; settings: Mus musculus, read-out: ED50 (the source's name)
How it was run: (§1)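 Run per the NIH cytotoxicity protocol. Viable cells were counted by trypan blue exclusion and expressed as a percentage of the 0.05% Tween 80–water control. ED₅₀ was estimated from a semilog plot against drug concentration.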

[2] = tested on: P388; test: Compound was tested for its antitumor activity and the cytotoxicity against P-388 lymphocytic leukemia screen; settings: Mus musculus, read-out: ED50 (the source's name); how it was run: as §1
[3] = tested on: KB; test: Compound was tested for its antitumor activity and the cytotoxicity against KB human carcinoma of the nasopharynx screen; settings: read-out: ED50 (the source's name); how it was run: as §1

COc1cc([C@@H]2c3cc4c(cc3[C@@H](O[C@@H]3O[C@@H]5CO[C@@H](C)O[C@H]5[C@H](O)[C@H]3O)[C@H]3COC(=O)[C@H]23)OCO4)cc(OC)c1O [ETOPOSIDE]
EC50 [1]: 1.58 µg/mL (≈ 2.68 µM)
EC50 [2]: 1.71 µg/mL (≈ 2.91 µM)

C=C1CC(C)(Cn2c(N)nc3ncnc-3c2O)OC1=O (stereo unspecified)
EC50 [1]: 1.3 µg/mL (≈ 4.72 µM)
EC50 [2]: > 20 µg/mL
EC50 [3]: > 10 µg/mL

C=C1CC(C)(Cn2cnc3c(O)ncnc32)OC1=O (stereo unspecified)
EC50 [1]: 2 µg/mL (≈ 7.68 µM)
EC50 [2]: > 20 µg/mL
EC50 [3]: > 10 µg/mL

C=C1CC(C)(Cn2cnc3c(N)ncnc32)OC1=O (stereo unspecified)
EC50 [1]: 0.3 µg/mL (≈ 1.16 µM)
EC50 [2]: > 20 µg/mL
EC50 [3]: 5 µg/mL (≈ 19.3 µM)
